Source: ChEMBL document CHEMBL2203053, “DNA binding acridine-thiazolidinone agents affecting intracellular glutathione” (Bioorg Med Chem, 2012)
Calls of active or inactive are those of the source. The rule behind the calls is not given here.

Key:
[1] = test system: HL-60; assay: Drug uptake in human HL60 cells at 5 uM after 4 hrs by Hoechst staining based fluorescence microscopy; assay type: ADME, cell-based; settings: hl-60, 4 h
How it was run: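 HL-60 cells were exposed to 5 µM for 4 h at 37 °C, 5% CO₂, then washed in PBS. Intrinsic blue fluorescence was viewed by optical and fluorescence microscopy. Untreated control cells were stained with Hoechst 33342 (10 µM, 10 min).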

[2] = test system: HL-60; assay: Drug uptake in human HL60 cells at 10 uM after 10 to 60 mins by RP-HPLC analysis; assay type: ADME, cell-based; settings: hl-60, 10 µM
How it was run: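 HL-60 cells (2 × 10⁶/mL) were exposed to 10 µM for 10 or 60 min, washed twice in PBS and extracted with methanol (1 h, 4 °C). Extract was centrifuged at 6700 × g and injected (20 µL) onto a C18 RP-HPLC column. Mobile phase was methanol/50 mM ammonium formate 80:20, pH 4.5, at 0.5 mL/min and 25 °C, with detection at 370 nm.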

[3] = test system: Nucleic Acid; assay: Ratio of daunomycin K to compound K for calf thymus DNA by spectrofluorimetry based McGhee von Hippel method; assay type: nucleic-acid assay; settings: Bos taurus
[4] = test system: HL-60; assay: Cell cycle arrest in human HL60 cells assessed as accumulation at G2 phase at 1 uM after 48 hrs by propidium iodide staining based flow cytometry (reference value: 12.90%); assay type: functional
[5] = test system: NIH3T3; assay: Cytotoxicity against mouse NIH/3T3 cells after 72 hrs by MTT assay; assay type: cell-based; settings: NIH3T3, 72 h
[6] = test system: HL-60; assay: Cytotoxicity against human HL60 cells after 72 hrs using trypan blue exclusion staining by DCC method; assay type: functional, cell-based; settings: HL-60, 72 h
How it was run: (§1)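 For trypan blue dye-exclusion direct cell counting, HL-60 cells were seeded at 1 × 10⁵ cells/mL. Compound at 0–10 µM, or 1% DMSO control, was added after 24 h. Viable counts were taken after 24, 48 and 72 h. IC50 (50% inhibition of viability) came from growth curves, as mean ± S.D., n = 3.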

[7] = test system: HL-60; assay: Cell cycle arrest in human HL60 cells assessed as accumulation at G1 phase at 1 uM after 48 hrs by propidium iodide staining based flow cytometry (reference value: 48.14%); assay type: functional
[8] = test system: HL-60; assay: Induction of oxidative stress in BSO pretreated human HL60 cells assessed as superoxide production at 5 uM treated 6 hrs after BSO addition measured after 1 hr by DHE dye fluorescence microscopy; assay type: functional, cell-based
How it was run: (§2)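 HL-60 cells (4 × 10⁵) were cultured 24 h at 37 °C, then given 5 µM for 1 h, with or without 6 h pretreatment with 10 µM L-buthionine-sulfoximine. Dihydroethidium (20 µM) was then added for 20 min at 37 °C. Cells were washed in PBS and superoxide was viewed by fluorescence microscopy. Menadione served as positive control.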

[9] = Binding affinity to NAC assessed as second order rate constant at 1 mM at pH 6.5 after 10 mins by UV-visible spectrophotometry
How it was run: (§3)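 Reaction with N-acetyl-L-cysteine was run in 100 mM Tris/HCl containing 50% DMSO at 25 °C, with final 2c at 20 µM and NAC at 1 mM. pH was 6.0, 6.5 or 7.0. Spectral change was monitored by UV–vis, with the mixture held 10 min. Second-order rate constants k2 (M⁻¹ s⁻¹) are reported.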

[10] = test system: Nucleic Acid; assay: Ratio of proflavine K to compound K for calf thymus DNA by spectrofluorimetry based McGhee von Hippel method; assay type: nucleic-acid assay; settings: Bos taurus
[11] = test system: HL-60; assay: Cell cycle arrest in human HL60 cells assessed as accumulation at S phase at 0.5 uM after 48 hrs by propidium iodide staining based flow cytometry (reference value: 38.96%); assay type: functional
[12] = test system: HL-60; assay: Induction of cell death in human HL60 cells assessed as late apoptotic cells at 4 uM after 24 hrs by FDA/PI staining based flow cytometer (reference value: 0.01%); assay type: functional
[13] = test system: HL-60; assay: Cytotoxicity against human HL60 cells after 48 hrs using trypan blue exclusion staining by DCC method; assay type: functional, cell-based; settings: HL-60, 48 h; how it was run: as §1
[14] = test system: HL-60; assay: Cell cycle arrest in human HL60 cells assessed as accumulation at G2 phase at 0.5 uM after 48 hrs by propidium iodide staining based flow cytometry (reference value: 12.90%); assay type: functional
[15] = Binding affinity to NAC assessed as second order rate constant at 1 mM at pH 6 after 10 mins by UV-visible spectrophotometry; how it was run: as §3
[16] = test system: HL-60; assay: Cell cycle arrest in human HL60 cells assessed as accumulation at G1 phase at 0.5 uM after 48 hrs by propidium iodide staining based flow cytometry (reference value: 48.14%); assay type: functional
[17] = test system: HL-60; assay: Cytotoxicity against human HL60 cells after 72 hrs by MTT assay; assay type: functional, cell-based; settings: HL-60, 72 h
How it was run: (§4)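 HL-60, L1210 and A2780 cells were grown in RPMI 1640 with 10% FBS, penicillin and streptomycin at 37 °C, 5% CO₂; HL-60 and A2780 medium also had 2 mM glutamine. Cells were exposed to 0–30 µM for 48 or 72 h. Viability was read by MTT microculture tetrazolium assay and IC50 was determined.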

[18] = test system: L1210; assay: Cytotoxicity against mouse L1210 cells after 48 hrs by MTT assay; assay type: functional, cell-based; settings: L1210, 48 h; how it was run: as §4
[19] = test system: HL-60; assay: Induction of cell death in human HL60 cells assessed as viable cells at 4 uM after 24 hrs by FDA/PI staining based flow cytometer (reference value: 90.16%); assay type: functional; settings: HL-60, 24 h, read-out: Activity
[20] = test system: HL-60; assay: Cell cycle arrest in human HL60 cells assessed as accumulation at S phase at 1 uM after 48 hrs by propidium iodide staining based flow cytometry (reference value: 38.96%); assay type: functional
[21] = test system: HL-60; assay: Induction of necrosis in human HL60 cells assessed as cell shrinking at 2.5 uM after 24 hrs by propidium iodide staining based fluorescence microscopy; assay type: functional
[22] = test system: HL-60; assay: Induction of cell death in human HL60 cells assessed as viable cells at 2 uM after 24 hrs by FDA/PI staining based flow cytometer (reference value: 90.16%); assay type: functional; settings: HL-60, 24 h, read-out: Activity
[23] = test system: HL-60; assay: Induction of oxidative stress in human HL60 cells assessed as superoxide production at 5 uM after 1 hr by DHE dye based fluorescence microscopy; assay type: functional, cell-based; how it was run: as §2
[24] = test system: HL-60; assay: Cytotoxicity against BSO pretreated human HL60 cells assessed as cell viability at 1 uM treated 6 hrs after BSO addition measured after 48 hrs by trypan blue exclusion assay; assay type: functional, cell-based
How it was run: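 HL-60 cells were pretreated 6 h with L-buthionine-sulfoximine (10 µM), then exposed to 1.5, 3.0 or 1.0 µM compound for 48 h. Viable cells were counted by trypan blue staining and expressed as percentage of all cells.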

[25] = test system: HL-60; assay: Cytotoxicity against human HL60 cells after 48 hrs by MTT assay; assay type: functional, cell-based; settings: HL-60, 48 h; how it was run: as §4
[26] = test system: Nucleic Acid; assay: Binding affinity to calf thymus DNA assessed as binding constant by spectrofluorimetry based McGhee von Hippel method; assay type: nucleic-acid assay; settings: Bos taurus
How it was run: (§5)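 Fluorescence titration used compound at 26.7 µM in 0.01 M Tris buffer (pH 7.4, 24 °C). ctDNA was added stepwise from 0 to 32 µM bp at 2 µM intervals until spectra stopped changing. Excitation was 384 nm and emission was read at 410–470 nm. Binding constant K was derived by the McGhee–von Hippel method from Scatchard plot data.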

[27] = test system: HL-60; assay: Induction of cell death in human HL60 cells assessed as necrotic cells at 4 uM after 24 hrs by FDA/PI staining based flow cytometer (reference value: 5.87%); assay type: functional
[28] = test system: A2780; assay: Drug uptake in human A2780 cells at 5 uM after 4 hrs by Hoechst staining based fluorescence microscopy; assay type: ADME, cell-based; settings: a2780, 4 h
[29] = test system: Nucleic Acid; assay: Binding affinity to calf thymus DNA assessed as hypochromicity at 25 uM by UV-visible spectrophotometry; assay type: nucleic-acid assay; settings: Bos taurus
How it was run: (§6)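 Absorption spectra were taken in 0.01 M Tris buffer, pH 7.4. Compounds were diluted from DMSO stock to a final 25 µM. Sonicated calf thymus DNA in TE buffer was added at 0–30 µM bp, with concentration set by A260. Shift of λmax (free vs bound) and % hypochromicity were recorded.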

[30] = test system: Nucleic Acid; assay: Ratio of acridine orange K to compound K for calf thymus DNA by spectrofluorimetry based McGhee von Hippel method; assay type: nucleic-acid assay; settings: Bos taurus
[31] = test system: HL-60; assay: Cell cycle arrest in human HL60 cells assessed as accumulation at sub G0 phase at 0.5 uM after 48 hrs by propidium iodide staining based flow cytometry (reference value: 1.93%); assay type: functional
[32] = test system: A2780; assay: Cytotoxicity against human A2780 cells after 48 hrs by MTT assay; assay type: functional, cell-based; settings: A2780, 48 h; how it was run: as §4
[33] = test system: Nucleic Acid; assay: Binding affinity to calf thymus DNA assessed as bathochromic shift at 25 uM by UV-visible spectrophotometry; assay type: nucleic-acid assay; settings: Bos taurus; how it was run: as §6
[34] = test system: HL-60; assay: Decrease in intracellular glutathione level in human HL60 cells at 1 uM after 2 to 24 hrs by spectrophotometric analysis; assay type: functional, cell-based
[35] = test system: L1210; assay: Cytotoxicity against mouse L1210 cells after 72 hrs by MTT assay; assay type: functional, cell-based; settings: L1210, 72 h; how it was run: as §4
[36] = test system: HL-60; assay: Induction of cell death in human HL60 cells assessed as late apoptotic cells at 2 uM after 24 hrs by FDA/PI staining based flow cytometer (reference value: 0.01%); assay type: functional
[37] = test system: A2780; assay: Cytotoxicity against human A2780 cells after 72 hrs by MTT assay; assay type: functional, cell-based; settings: A2780, 72 h; how it was run: as §4
[38] = test system: Nucleic Acid; assay: Binding affinity to calf thymus DNA assessed as melting temperature at 5 uM at pH 7.1 by thermal denaturation assay; assay type: nucleic-acid assay; settings: Bos taurus
[39] = test system: HL-60; assay: Induction of cell death in human HL60 cells assessed as early apoptotic cells at 4 uM after 24 hrs by FDA/PI staining based flow cytometer (reference value: 3.96%); assay type: functional
[40] = test system: HL-60; assay: Cell cycle arrest in human HL60 cells assessed as accumulation at sub G0 phase at 1 uM after 48 hrs by propidium iodide staining based flow cytometry (reference value: 1.93%); assay type: functional
[41] = test system: Nucleic Acid; assay: Binding affinity to calf thymus DNA assessed as intercalation at 26.7 uM by fluorometric titration analysis; assay type: nucleic-acid assay; settings: Bos taurus; how it was run: as §5
[42] = test system: HL-60; assay: Induction of cell death in human HL60 cells assessed as necrotic cells at 2 uM after 24 hrs by FDA/PI staining based flow cytometer (reference value: 5.87%); assay type: functional
[43] = test system: HL-60; assay: Induction of cell death in human HL60 cells assessed as early apoptotic cells at 2 uM after 24 hrs by FDA/PI staining based flow cytometer (reference value: 3.96%); assay type: functional
[44] = Binding affinity to NAC assessed as second order rate constant at 1 mM at pH 7 after 10 mins by UV-visible spectrophotometry; how it was run: as §3

## COC(=O)/C=C1\S/C(=N\c2c3ccccc3nc3ccccc23)N(c2ccc(Br)cc2)C1=O
[1]
  Drug uptake: Active
[2]
  Drug uptake: Active
[3]
  Ratio: 10
[4]
  Activity: 5.08%
[5]
  IC50: 3500 nM
[6]
  IC50: 900 nM
[7]
  Activity: 82.93%
[8]
  Activity: Active
[9]
  Activity: 3.8 M⁻¹ s⁻¹
[10]
  Ratio: 10
[11]
  Activity: 38.4%
[12]
  Activity: 0.01%
[13]
  IC50: 1600 nM
[14]
  Activity: 10.56%
[15]
  Activity: 2 M⁻¹ s⁻¹
[16]
  Activity: 51.04%
[17]
  IC50: 1300 nM
[18]
  IC50: 1700 nM
[19]
  viability at 4 µM: 17.8%
[20]
  Activity: 11.99%
[21]
  Activity: Active
[22]
  viability at 2 µM: 8.46%
[23]
  Activity: Active
[24]
  Activity: Active
[25]
  IC50: 1400 nM
[26]
  K: 5.89 ×10⁶ /M
[27]
  Activity: 62.62%
[28]
  Drug uptake: Active
[29]
  Activity: 24.2%
[30]
  Ratio: 10
[31]
  Activity: 21.7%
[32]
  IC50: 12500 nM
[33]
  Activity: Active
[34]
  Activity: Active
[35]
  IC50: 3100 nM
[36]
  Activity: 0.03%
[37]
  IC50: 7700 nM
[38]
  Tm: 81 °C
[39]
  Activity: 19.57%
[40]
  Activity: 25.85%
[41]
  Activity: Active
[42]
  Activity: 22.87%
[43]
  Activity: 68.64%
[44]
  Activity: 9.9 M⁻¹ s⁻¹
